{"source": "ChEMBL document CHEMBL3525963", "about": "“Tissue distribution and elimination of [14C]apixaban in rats” (Drug Metab Dispos, 2011)", "conditions_in_all_cases": "in vivo", "key": {"[1]": {"tested_on": "Harderian gland", "assay": "Biodistribution in male Sprague-Dawley rat harderian gland at 5 mg/kg, po administered as single dose measured after 0.5 hrs", "type": "ADME, organism-based", "parameters": "dose 5 mg/kg, dosed compound name [14C]-apixaban, route oral", "summary_of_the_method": "(§1)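 [¹⁴C]Apixaban given by oral gavage at 5 mg/kg (100 μCi/kg) in 0.5% Tween 80 in Labrafil (1.0 mg/mL dosing solution) to rats fasted overnight through 4 h post-dose. One rat per time point; carcass frozen in hexane/dry ice. Quantitative whole-body autoradiography used 40 µm sagittal sections and a phosphor imaging plate calibrated with [¹⁴C]glucose standards (0.001–6.5 μCi/g). Read-out in µg eq apixaban/g; LLOQ 0.037 μg eq/g.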"}, "[2]": {"tested_on": "Adrenal gland", "assay": "Biodistribution in male Sprague-Dawley rat adrenal gland at 5 mg/kg, po administered as single dose measured after 0.5 hrs", "type": "ADME, organism-based", "parameters": "dose 5 mg/kg, dosed compound name [14C]-apixaban, route oral", "summary_of_the_method": "as §1"}, "[3]": {"tested_on": "Rattus norvegicus", "assay": "Biodistribution in female Sprague-Dawley rat salivary gland at 5 mg/kg, po administered as single dose measured after 24 hrs", "type": "ADME, organism-based", "parameters": "dose 5 mg/kg, dosed compound name [14C]-apixaban, route oral", "summary_of_the_method": "(§2)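 Quantitative whole-body autoradiography was run after a single 5 mg/kg (100 μCi/kg) oral gavage to fasted female or pregnant SD rats, one rat per time point. Carcasses were frozen in hexane/dry ice, and 40 µm sagittal sections were dried at −20°C for at least 48 h. Sections were exposed to a phosphor plate alongside [14C]glucose standards (0.001–6.5 µCi/g). Results are µg eq/g, with LLOQ 0.037 µg eq/g.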"}, "[4]": {"tested_on": "Muscle tissue", "assay": "Biodistribution in female Sprague-Dawley rat muscle at 5 mg/kg, po administered as single dose measured after 24 hrs", "type": "ADME, organism-based", "parameters": "dose 5 mg/kg, dosed compound name [14C]-apixaban, route oral", "summary_of_the_method": "as §2"}, "[5]": {"tested_on": "Rattus norvegicus", "assay": "Biodistribution in female Sprague-Dawley rat brown fat at 5 mg/kg, po administered as single dose measured after 8 hrs", "type": "ADME, organism-based, Brown adipose tissue", "parameters": "dose 5 mg/kg, dosed compound name [14C]-apixaban, route oral", "summary_of_the_method": "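[14C]apixaban (20 μCi/mL in dosing solution) in 0.5% Tween 80 in Labrafil given by oral gavage to fasted female rats, 206-213 g, at 100 μCi/kg. One rat per time point was euthanized and snap-frozen. Sagittal 40 µm whole-body sections were read by QWBA phosphor imaging against [14C]glucose standards. Results are in µg eq apixaban/g, with LLOQ 0.037 μg eq/g.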"}, "[6]": {"tested_on": "Adrenal gland", "assay": "Biodistribution in male Sprague-Dawley rat adrenal gland at 5 mg/kg, po administered as single dose measured after 4 hrs", "type": "ADME, organism-based", "parameters": "dose 5 mg/kg, dosed compound name [14C]-apixaban, route oral", "summary_of_the_method": "as §1"}, "[7]": {"tested_on": "Rattus norvegicus", "assay": "Biodistribution in male Sprague-Dawley rat bone marrow at 5 mg/kg, po administered as single dose measured after 4 hrs", "type": "ADME, organism-based", "parameters": "dose 5 mg/kg, dosed compound name [14C]-apixaban, route oral", "summary_of_the_method": "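Fasted male rats, 225-252 g, received [14C]apixaban by single oral gavage at 100 μCi/kg in 0.5% Tween 80/Labrafil. One rat was killed per time point and the carcass frozen. Tissue radioactivity was quantified by QWBA (40 µm sagittal sections, phosphor plate, [14C]glucose calibration) as µg eq apixaban/g, with LLOQ 0.037 μg eq/g.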"}, "[8]": {"tested_on": "Harderian gland", "assay": "Biodistribution in male Sprague-Dawley rat harderian gland at 5 mg/kg, po administered as single dose measured after 4 hrs", "type": "ADME, organism-based", "parameters": "dose 5 mg/kg, dosed compound name [14C]-apixaban, route oral", "summary_of_the_method": "as §1"}, "[9]": {"tested_on": "Rattus norvegicus", "assay": "Biodistribution in male Sprague-Dawley rat pituitary gland at 5 mg/kg, po administered as single dose measured after 4 hrs", "type": "ADME, organism-based", "parameters": "dose 5 mg/kg, dosed compound name [14C]-apixaban, route oral"}, "[10]": {"tested_on": "Heart", "assay": "Biodistribution in pregnant Sprague-Dawley rat heart at 5 mg/kg, po administered as single dose measured after 24 hrs", "type": "ADME, organism-based", "parameters": "dose 5 mg/kg, dosed compound name [14C]-apixaban, route oral", "summary_of_the_method": "(§3)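 Fasted pregnant SD rats (n=6, 270-319 g) each received one oral gavage dose of [14C]apixaban, 5 mg/kg (100 μCi/kg), in 0.5% Tween 80/Labrafil. One rat was killed at each of 0.5, 1, 4, 8, 24 and 48 h. Carcasses were frozen in hexane/dry ice, cut into 40 µm sagittal sections, exposed to phosphor plates and quantified against [14C]glucose standards as µg eq/g. LLOQ was 0.037 µg eq/g.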"}, "[11]": {"tested_on": "Blood", "assay": "Biodistribution in female Sprague-Dawley rat blood at 5 mg/kg, po administered as single dose measured after 0.5 hrs", "type": "ADME, organism-based", "parameters": "dose 5 mg/kg, dosed compound name [14C]-apixaban, route oral", "summary_of_the_method": "as §1"}, "[12]": {"tested_on": "Plasma", "assay": "AUC (0 to infinity) in lactating Sprague-Dawley rat plasma at 5 mg/kg, po administered as single dose", "type": "ADME, organism-based", "parameters": "time infinity, dose 5 mg/kg, dosed compound name [14C]-apixaban, route oral", "summary_of_the_method": "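Fasted lactating SD rats received 5 mg/kg [14C]apixaban orally (formulation 5.0 mg/mL, 20 μCi/mL). Oxytocin was injected subcutaneously 15 min before collection, and 1 mL milk was taken under anesthesia by milking machine. Sampling was predose and at 0.5–24 h, 3 rats per time point. Plasma was obtained at 1300g for 10 min. Duplicate 50–100 µL aliquots were counted by LSC for 10 min. AUC was calculated in WinNonlin.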"}, "[13]": {"assay": "Drug level in lactating Sprague-Dawley rat milk at 5 mg/kg, po administered as single dose after 2 hrs", "type": "ADME, organism-based", "parameters": "dose 5 mg/kg, dosed compound name [14C]-apixaban, route oral"}, "[14]": {"tested_on": "Rattus norvegicus", "assay": "Biodistribution in fetal brain of pregnant Sprague-Dawley rat at 5 mg/kg, po administered as single dose measured after 24 hrs", "type": "ADME, organism-based", "parameters": "dose 5 mg/kg, dosed compound name [14C]-apixaban, route oral", "summary_of_the_method": "as §2"}, "[15]": {"tested_on": "Adrenal gland", "assay": "Biodistribution in pregnant Sprague-Dawley rat adrenal gland at 5 mg/kg, po administered as single dose measured after 48 hrs", "type": "ADME, organism-based", "parameters": "dose 5 mg/kg, dosed compound name [14C]-apixaban, route oral", "summary_of_the_method": "as §3"}, "[16]": {"tested_on": "Rattus norvegicus", "assay": "Biodistribution in pregnant Sprague-Dawley rat pituitary gland at 5 mg/kg, po administered as single dose measured after 48 hrs", "type": "ADME, organism-based", "parameters": "dose 5 mg/kg, dosed compound name [14C]-apixaban, route oral", "summary_of_the_method": "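Pregnant SD rats (270-319 g) were fasted overnight and given one oral gavage of 5 mg/kg (100 μCi/kg) in 0.5% Tween 80 in Labrafil. One rat was euthanized per time point (0.5, 1, 4, 8, 24, 48 h) and the carcass frozen. 40 µm sagittal sections were phosphor-imaged against [14C]glucose standards and results reported as µg eq/g; LLOQ 0.037 µg eq/g.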"}, "[17]": {"tested_on": "Liver", "assay": "Biodistribution in female Sprague-Dawley rat liver at 5 mg/kg, po administered as single dose measured after 4 hrs", "type": "ADME, organism-based", "parameters": "dose 5 mg/kg, dosed compound name [14C]-apixaban, route oral", "summary_of_the_method": "as §2"}, "[18]": {"tested_on": "Thymus", "assay": "Biodistribution in female Sprague-Dawley rat thymus at 5 mg/kg, po administered as single dose measured after 1 hr", "type": "ADME, organism-based", "parameters": "dose 5 mg/kg, dosed compound name [14C]-apixaban, route oral", "summary_of_the_method": "as §1"}, "[19]": {"tested_on": "Spleen", "assay": "Biodistribution in female Sprague-Dawley rat spleen at 5 mg/kg, po administered as single dose measured after 1 hr", "type": "ADME, organism-based", "parameters": "dose 5 mg/kg, dosed compound name [14C]-apixaban, route oral", "summary_of_the_method": "as §1"}, "[20]": {"tested_on": "Heart", "assay": "Biodistribution in pregnant Sprague-Dawley rat heart at 5 mg/kg, po administered as single dose measured after 4 hrs", "type": "ADME, organism-based", "parameters": "dose 5 mg/kg, dosed compound name [14C]-apixaban, route oral"}, "[21]": {"tested_on": "Rattus norvegicus", "assay": "Biodistribution in pregnant Sprague-Dawley rat salivary gland at 5 mg/kg, po administered as single dose measured after 4 hrs", "type": "ADME, organism-based", "parameters": "dose 5 mg/kg, dosed compound name [14C]-apixaban, route oral"}, "[22]": {"tested_on": "Spleen", "assay": "Biodistribution in pregnant Sprague-Dawley rat spleen at 5 mg/kg, po administered as single dose measured after 4 hrs", "type": "ADME, organism-based", "parameters": "dose 5 mg/kg, dosed compound name [14C]-apixaban, route oral"}, "[23]": {"tested_on": "Rattus norvegicus", "assay": "Biodistribution in pregnant Sprague-Dawley rat placenta at 5 mg/kg, po administered as single dose measured after 4 hrs", "type": "ADME, organism-based", "parameters": "dose 5 mg/kg, dosed compound name [14C]-apixaban, route oral"}, "[24]": {"tested_on": "Rattus norvegicus", "assay": "Biodistribution in pregnant Sprague-Dawley rat placenta at 5 mg/kg, po administered as single dose measured after 0.5 hrs", "type": "ADME, organism-based", "parameters": "dose 5 mg/kg, dosed compound name [14C]-apixaban, route oral"}, "[25]": {"tested_on": "Rattus norvegicus", "assay": "Biodistribution in pregnant Sprague-Dawley rat salivary gland at 5 mg/kg, po administered as single dose measured after 1 hr", "type": "ADME, organism-based", "parameters": "dose 5 mg/kg, dosed compound name [14C]-apixaban, route oral"}, "[26]": {"tested_on": "Rattus norvegicus", "assay": "Biodistribution in pregnant Sprague-Dawley rat brown fat at 5 mg/kg, po administered as single dose measured after 8 hrs", "type": "ADME, organism-based, Brown adipose tissue", "parameters": "dose 5 mg/kg, dosed compound name [14C]-apixaban, route oral"}, "[27]": {"tested_on": "Heart", "assay": "Biodistribution in pregnant Sprague-Dawley rat heart at 5 mg/kg, po administered as single dose measured after 8 hrs", "type": "ADME, organism-based", "parameters": "dose 5 mg/kg, dosed compound name [14C]-apixaban, route oral"}, "[28]": {"assay": "Drug excretion in Sprague-Dawley rat feces at 30 mg/kg, po administered as single dose after 0 to 168 hrs"}, "[29]": {"assay": "Drug excretion in Sprague-Dawley rat urine at 30 mg/kg, po administered as single dose after 0 to 168 hrs"}}}
{"smiles": "COc1ccc(-n2nc(C(N)=O)c3c2C(=O)N(c2ccc(N4CCCC[14C]4=O)cc2)CC3)cc1", "values": [{"measurement": "Radiolabel recovery", "setting": "[1]", "value": 0.21, "unit": "ugequiv/g"}, {"measurement": "Radiolabel recovery", "setting": "[2]", "value": 0.59, "unit": "ugequiv/g"}, {"measurement": "Radiolabel recovery", "setting": "[3]", "value": "Not detected assumed BLQ"}, {"measurement": "Radiolabel recovery", "setting": "[4]", "value": "Not detected assumed BLQ"}, {"measurement": "Radiolabel recovery", "setting": "[5]", "value": 0.17, "unit": "ugequiv/g"}, {"measurement": "Radiolabel recovery", "setting": "[6]", "value": 0.76, "unit": "ugequiv/g"}, {"measurement": "Radiolabel recovery", "setting": "[7]", "value": 0.32, "unit": "ugequiv/g"}, {"measurement": "Radiolabel recovery", "setting": "[8]", "value": 0.42, "unit": "ugequiv/g"}, {"measurement": "Radiolabel recovery", "setting": "[9]", "value": 0.37, "unit": "ugequiv/g"}, {"measurement": "Radiolabel recovery", "setting": "[10]", "value": "Not detected assumed BLQ"}, {"measurement": "Radiolabel recovery", "setting": "[11]", "value": 0.4, "unit": "ugequiv/g"}, {"measurement": "AUC", "setting": "[12]", "value": 3470, "unit": "ngequiv.hr/g"}, {"measurement": "Radiolabel recovery", "setting": "[13]", "value": 7.59, "unit": "µg/mL"}, {"measurement": "Radiolabel recovery", "setting": "[14]", "value": "Not detected assumed BLQ"}, {"measurement": "Radiolabel recovery", "setting": "[15]", "value": "Not sampled as not visualised in autoradiograph"}, {"measurement": "Radiolabel recovery", "setting": "[16]", "value": "Not sampled as not visualised in autoradiograph"}, {"measurement": "Radiolabel recovery", "setting": "[17]", "value": 3.98, "unit": "ugequiv/g"}, {"measurement": "Radiolabel recovery", "setting": "[18]", "value": 0.27, "unit": "ugequiv/g"}, {"measurement": "Radiolabel recovery", "setting": "[19]", "value": 0.35, "unit": "ugequiv/g"}, {"measurement": "Radiolabel recovery", "setting": "[20]", "value": 0.83, "unit": "ugequiv/g"}, {"measurement": "Radiolabel recovery", "setting": "[21]", "value": 1.03, "unit": "ugequiv/g"}, {"measurement": "Radiolabel recovery", "setting": "[22]", "value": 0.47, "unit": "ugequiv/g"}, {"measurement": "Radiolabel recovery", "setting": "[23]", "value": 1.06, "unit": "ugequiv/g"}, {"measurement": "Radiolabel recovery", "setting": "[24]", "value": 1.02, "unit": "ugequiv/g"}, {"measurement": "Radiolabel recovery", "setting": "[25]", "value": 0.95, "unit": "ugequiv/g"}, {"measurement": "Radiolabel recovery", "setting": "[26]", "value": 0.06, "unit": "ugequiv/g"}, {"measurement": "Radiolabel recovery", "setting": "[27]", "value": 0.06, "unit": "ugequiv/g"}, {"measurement": "Radiolabel recovery", "setting": "[28]", "value": 74, "unit": "%"}, {"measurement": "Radiolabel recovery", "setting": "[29]", "value": 14, "unit": "%"}]}
